Measurements published in ChEMBL document CHEMBL5058577, “EUbOPEN Chemogenomics Library 2 (Multiplex)” (2022).

Tested on: Fibroblast
Assay: Multiplex assay against human fibroblast
Assay type: toxicity, cell-based
Procedure, shortened: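 With compound added, live cells were imaged on a CQ1 microscope at 37°C and 5% CO2; staining with Hoechst33342, BioTracker Green Microtubule Cytoskeleton Dye, MitoTracker Red and Annexin V Alexa Fluor 680 had been done at seeding. The CellPathfinder machine-learning gating scheme split cells into Hoechst high-intensity objects or normal cells, normal cells into healthy, pyknosed or fragmented nuclei, and pyknosed cells into mitotic or apoptotic. The tubulin, mitochondrial-mass and membrane-permeability phenotypes are per cents of healthy-nucleus cells.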

[1] = 12 h, 1 µM, compound concentration 1 uM, replicate 1
[2] = 12 h, 1 µM, compound concentration 1 uM, replicate 2
[3] = 12 h, 10 µM, compound concentration 10 uM, replicate 1
[4] = 12 h, 10 µM, compound concentration 10 uM, replicate 2
[5] = 24 h, 1 µM, compound concentration 1 uM, replicate 1
[6] = 24 h, 1 µM, compound concentration 1 uM, replicate 2
[7] = 24 h, 10 µM, compound concentration 10 uM, replicate 1
[8] = 24 h, 10 µM, compound concentration 10 uM, replicate 2
[9] = 48 h, 1 µM, compound concentration 1 uM, replicate 1
[10] = 48 h, 1 µM, compound concentration 1 uM, replicate 2
[11] = 48 h, 10 µM, compound concentration 10 uM, replicate 1
[12] = 48 h, 10 µM, compound concentration 10 uM, replicate 2

## Cc1cnc(-c2cc(N3CCN(C(=O)CCS(C)(=O)=O)CC3)ncc2Cl)c(C)c1
[1]
  Population Apoptotic (%): 36%
  Population Fragmented Nuclei (%): 9%
  Population Healthy Nuclei (%): 71%
  Population Hoechst High Intensity Objects (%): 1%
  Population Membrane Permeable-Phenotype (%): 0%
  Population Mitochondria Different-Phenotype (%): 7%
  Population Mitotic Cells (%): 63%
  Population Normal (%): 98%
  Population Pyknosed Nuclei (%): 19%
  Population Tubulin-Different-Phenotype (%): 20%
  Total Cell Count: 99
[2]
  Population Apoptotic (%): 31%
  Population Fragmented Nuclei (%): 22%
  Population Healthy Nuclei (%): 36%
  Population Hoechst High Intensity Objects (%): 9%
  Population Membrane Permeable-Phenotype (%): 7%
  Population Mitochondria Different-Phenotype (%): 10%
  Population Mitotic Cells (%): 68%
  Population Normal (%): 90%
  Population Pyknosed Nuclei (%): 41%
  Population Tubulin-Different-Phenotype (%): 50%
  Total Cell Count: 85
[3]
  Population Apoptotic (%): 40%
  Population Fragmented Nuclei (%): 13%
  Population Healthy Nuclei (%): 71%
  Population Hoechst High Intensity Objects (%): 4%
  Population Membrane Permeable-Phenotype (%): 1%
  Population Mitochondria Different-Phenotype (%): 2%
  Population Mitotic Cells (%): 60%
  Population Normal (%): 95%
  Population Pyknosed Nuclei (%): 14%
  Population Tubulin-Different-Phenotype (%): 24%
  Total Cell Count: 142
[4]
  Population Apoptotic (%): 26%
  Population Fragmented Nuclei (%): 21%
  Population Healthy Nuclei (%): 63%
  Population Hoechst High Intensity Objects (%): 1%
  Population Mitotic Cells (%): 73%
  Population Normal (%): 98%
  Population Pyknosed Nuclei (%): 15%
  Population Tubulin-Different-Phenotype (%): 37%
  Total Cell Count: 121
[5]
  Population Apoptotic (%): 54%
  Population Fragmented Nuclei (%): 10%
  Population Healthy Nuclei (%): 76%
  Population Hoechst High Intensity Objects (%): 6%
  Population Membrane Permeable-Phenotype (%): 2%
  Population Mitochondria Different-Phenotype (%): 4%
  Population Mitotic Cells (%): 45%
  Population Normal (%): 93%
  Population Pyknosed Nuclei (%): 12%
  Population Tubulin-Different-Phenotype (%): 30%
  Total Cell Count: 97
[6]
  Population Apoptotic (%): 47%
  Population Fragmented Nuclei (%): 35%
  Population Healthy Nuclei (%): 38%
  Population Hoechst High Intensity Objects (%): 10%
  Population Membrane Permeable-Phenotype (%): 3%
  Population Mitochondria Different-Phenotype (%): 0%
  Population Mitotic Cells (%): 52%
  Population Normal (%): 89%
  Population Pyknosed Nuclei (%): 25%
  Population Tubulin-Different-Phenotype (%): 61%
  Total Cell Count: 91
[7]
  Population Apoptotic (%): 46%
  Population Fragmented Nuclei (%): 10%
  Population Healthy Nuclei (%): 79%
  Population Hoechst High Intensity Objects (%): 0%
  Population Membrane Permeable-Phenotype (%): 2%
  Population Mitochondria Different-Phenotype (%): 6%
  Population Mitotic Cells (%): 53%
  Population Normal (%): 99%
  Population Pyknosed Nuclei (%): 9%
  Population Tubulin-Different-Phenotype (%): 28%
  Total Cell Count: 135
[8]
  Population Apoptotic (%): 42%
  Population Fragmented Nuclei (%): 19%
  Population Healthy Nuclei (%): 67%
  Population Hoechst High Intensity Objects (%): 4%
  Population Mitochondria Different-Phenotype (%): 9%
  Population Mitotic Cells (%): 57%
  Population Normal (%): 95%
  Population Pyknosed Nuclei (%): 12%
  Population Tubulin-Different-Phenotype (%): 38%
  Total Cell Count: 116
[9]
  Population Apoptotic (%): 69%
  Population Fragmented Nuclei (%): 19%
  Population Healthy Nuclei (%): 58%
  Population Hoechst High Intensity Objects (%): 2%
  Population Membrane Permeable-Phenotype (%): 0%
  Population Mitochondria Different-Phenotype (%): 1%
  Population Mitotic Cells (%): 30%
  Population Normal (%): 97%
  Population Pyknosed Nuclei (%): 21%
  Population Tubulin-Different-Phenotype (%): 33%
  Total Cell Count: 109
[10]
  Population Apoptotic (%): 36%
  Population Fragmented Nuclei (%): 40%
  Population Healthy Nuclei (%): 47%
  Population Hoechst High Intensity Objects (%): 5%
  Population Membrane Permeable-Phenotype (%): 12%
  Population Mitochondria Different-Phenotype (%): 9%
  Population Mitotic Cells (%): 63%
  Population Normal (%): 94%
  Population Pyknosed Nuclei (%): 12%
  Population Tubulin-Different-Phenotype (%): 70%
  Total Cell Count: 92
[11]
  Population Apoptotic (%): 50%
  Population Fragmented Nuclei (%): 21%
  Population Healthy Nuclei (%): 69%
  Population Hoechst High Intensity Objects (%): 2%
  Population Membrane Permeable-Phenotype (%): 0%
  Population Mitochondria Different-Phenotype (%): 7%
  Population Mitotic Cells (%): 50%
  Population Normal (%): 97%
  Population Pyknosed Nuclei (%): 8%
  Population Tubulin-Different-Phenotype (%): 33%
  Total Cell Count: 141
[12]
  Population Apoptotic (%): 75%
  Population Fragmented Nuclei (%): 29%
  Population Healthy Nuclei (%): 61%
  Population Hoechst High Intensity Objects (%): 3%
  Population Membrane Permeable-Phenotype (%): 2%
  Population Mitochondria Different-Phenotype (%): 5%
  Population Mitotic Cells (%): 25%
  Population Normal (%): 96%
  Population Pyknosed Nuclei (%): 9%
  Total Cell Count: 131
